# Hits are enriched below; roughly 1.8% of the tested compounds scored in any of these assays.
# Apaf1 inhib = inhibitors of human Apaf-1 apoptosome, primary screen, biochemical, DEVD-Rh110 fluorescence, uHTS | Apoptotic protease-activating factor 1 (Homo sapiens), O14727 | 330,000 tested, 0.71% active | inhibition, % at 20 µM | reconstituted apoptosome caspase-3 activity; active means inhibition of at least 40% at 20 µM;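 further: plate controls were DMSO wells for no effect and DEVD-CHO caspase inhibitor wells for full effect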
#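 System: reconstituted apoptosome with Apaf-1, cytochrome c, caspase-9, procaspase-3, dATP; Signal: Rh110 fluorescence intensity; Schedule: 30 min compound preincubation, 50 min activation, room temperature; Reagent: cytochrome c trigger plus (Z-DEVD)2-Rh110 caspase-3 substrate.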
# TDP2 inh = human TDP2 enzyme inhibitors, primary screen, biochemical, epi absorbance, recombinant enzyme; Tyrosyl-DNA phosphodiesterase 2 (Homo sapiens), O95551; T5PNP hydrolysis, p-nitrophenol absorbance 415 nm; inhibition, % at 12.8 µM; 370,000 tested, 0.34% active;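 active means inhibition above the mean of all tested compounds plus 3 SD, set per campaign, cut at about 25% in these data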;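 further: 0% = DMSO with enzyme and 100% = buffer with substrate but no TDP2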
# Target sequence (O95551 whole entry, looked up): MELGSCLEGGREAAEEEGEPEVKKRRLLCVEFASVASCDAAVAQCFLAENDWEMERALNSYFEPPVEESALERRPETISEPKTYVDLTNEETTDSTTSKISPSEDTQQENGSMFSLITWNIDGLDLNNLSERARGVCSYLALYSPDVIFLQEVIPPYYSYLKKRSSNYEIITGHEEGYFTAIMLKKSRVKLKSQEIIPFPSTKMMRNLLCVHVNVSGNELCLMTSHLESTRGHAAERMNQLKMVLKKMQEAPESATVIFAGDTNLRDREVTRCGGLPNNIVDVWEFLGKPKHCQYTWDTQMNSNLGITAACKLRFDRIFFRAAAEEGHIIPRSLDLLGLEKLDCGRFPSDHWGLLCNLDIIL
#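 test system = human TDP2 enzyme | input = TDP2 enzyme at 120 nM final | medium = 50 mM Tris-HCl pH 7.5 with Mg2+, KCl, DTT, BSA | also added = T5PNP substrate, 5 mM | times = 2 h at 37 °C | technique = epi absorbance | benchmarks = high control without enzyme, low control DMSO plus TDP2 | replication = each compound tested once, singlicate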
# CTSL1 counter = Fasciola hepatica cathepsin L1 inhibitors, primary screen, counter-screen for PFM18AAP inhibitor project, biochemical, QFRET, fluorogenic peptide substrate. recombinant F. hepatica cathepsin L1, Z-Leu-Arg-MCA fluorescence. inhibition, % at 5.96 µM. 300,000 tested, 0.49% active. AID 1906, 2009;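 active means inhibition above the mean of all tested compounds plus 3 SD, set per screening campaign, cut at about 17% in these data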;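 further: 0% = plate median of test compound wells and 100% = 1 µM Z-Phe-Ala-diazomethylketone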
# GSTO1 counter = inhibitors of recombinant GSTO1, primary screen, counter-screen for RBBP9 inhibitor project, biochemical, fluorescence polarization; Glutathione S-transferase omega-1 (Homo sapiens), P78417; activity-based probe fluorescence polarization; inhibition, % at 5.96 µM; 300,000 tested, 1.1% active; AID 1974, 2009;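 active means inhibition above the campaign mean inhibition plus 3 SD, cut at about 35% in these data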;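 further: 0% = GSTO1-1 with DMSO and 100% = wells lacking GSTO1-1 enzyme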
# Target sequence (P78417 whole entry, looked up): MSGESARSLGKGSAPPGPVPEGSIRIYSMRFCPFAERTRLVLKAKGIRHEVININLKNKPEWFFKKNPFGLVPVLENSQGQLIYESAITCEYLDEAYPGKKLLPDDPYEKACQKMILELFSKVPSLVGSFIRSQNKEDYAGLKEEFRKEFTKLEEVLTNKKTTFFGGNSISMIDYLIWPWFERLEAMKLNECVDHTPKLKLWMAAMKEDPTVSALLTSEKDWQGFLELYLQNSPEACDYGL
# PAD4 inh = human PAD4 inhibitors, primary screen, biochemical, fluorescence polarization, 1536-well format; Protein-arginine deiminase type-4 (Homo sapiens), Q9UM07; recombinant PAD4, RCA probe fluorescence polarization; inhibition, % at 6.36 µM; 330,000 tested, 0.41% active;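 active means percent inhibition above a cutoff equal to the mean of all tested compounds plus 3 SD, cut at about 15% in these data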;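 further: 0% = PAD4 with RCA probe and DMSO and 100% = probe without PAD4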
# GSTO1 confirm = GSTO1 inhibitor hit confirmation, counter-screen for RBBP9 inhibitor project, biochemical, fluorescence polarization, triplicate; shares compounds with GSTO1 counter; recombinant GSTO1, probe fluorescence polarization; inhibition, % at 5.96 µM; 2,400 tested, 54% active; AID 2176, 2009;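 active means inhibition above the primary screen's cutoff, its mean inhibition plus 3 SD, cut at about 35% in these data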;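 further: loss of polarization as inhibitors block binding of rhodamine sulfonate ester activity probe; 0% = GSTO1 with DMSO and 100% = wells lacking GSTO1 enzyme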
# PAD4 confirm = human PAD4 inhibitors, confirmation, biochemical, fluorescence polarization | 1,200 tested, 28% active | shares compounds with PAD4 inh | AID 488796, 2010 | inhibition, % at 6.36 µM | recombinant PAD4, RCA probe fluorescence polarization;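 active means mean inhibition across replicates above the hit cutoff set by the earlier primary screen, cut at about 15% in these data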;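 further: inhibitors block active-site labeling by the probe so polarization falls; 0% = PAD4 with probe and DMSO and 100% = probe without PAD4 enzyme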
# Apaf-1 inh conf2 = Apaf-1 inhibitors, single-dose retest, confirmation, biochemical, fluorescence, DEVD-Rh110, 20 µM. shares compounds with Apaf1 inhib. reconstituted apoptosome, caspase-3 DEVD-Rh110 fluorescence. inhibition, % at 20 µM. 1,800 tested, 25% active;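 active means mean inhibition of at least 40% at 20 µM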;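 further: plate controls were DMSO wells for no effect and DEVD-CHO caspase inhibitor control wells for full effect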
# Rh110 quench = Rh110 fluorescence interference by putative Apaf-1 inhibitors, confirmation, artefact control for Apaf-1 inhibitor project, biochemical, 20 µM; shares compounds with Apaf1 inhib; quenched caspase reaction; activation (fluorescence interference), % at 20 µM; 1,800 tested, under 10 active;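 active means signal rise of 40% or more at 20 µM, treated as a fluorescence artifact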
# Apaf1 inh interf = fluorescence interference of Apaf-1 inhibitor hits, dose response, artefact control for Apaf-1 inhibitor project | shares compounds with Apaf1 inhib | fluorescence interference counterscreen, Apaf-1 assay format | IC50, µM | 460 tested, under 10 active; call rule not given here
# Starred values were filed as active, the others as inactive; . = no result shown; ! = not confirmed by another sample.
SMILES,Apaf1 inhib,TDP2 inh,CTSL1 counter,GSTO1 counter,PAD4 inh,GSTO1 confirm,Apaf-1 inh conf2,Rh110 quench,others
COCCn1c(N)c(C(=O)NCC2CCCO2)c2nc3ccccc3nc21 (stereo not given),75.1*,13.3,13.4,102.2*,76.1*,5.3,29.5,5.3,PAD4 confirm=-18.1
C#CCOCCOCCOCCNc1nc(N2CCN(C(=O)Cn3cc(CCCCN)nn3)CC2)nc(N2CCN(C(=O)[C@H](CCCCN)n3cc(CCCC)nn3)CC2)n1,41.4*,-2.6,-0.7,59.6*,-2.1,1.8,4.2,-7.0,
CCCc1cc(=O)[nH]c(Nc2ccc(N3CCCCC3)cc2)n1,6.7,7.0,3.0,-2.0,-6.9,.,.,.,
COc1ccc(CN=Cc2[nH]c3ccc(Br)c(Cl)c3c2O)cc1,44.7*,15.3,6.8,52.0*,-19.9,1.8,40.8*,-1.3,Apaf1 inh interf=>100
CC(=O)c1cc(O)c2ccccc2c1O,58.0*,42.2*,-3.9,46.3*,3.9,39.1*,10.7,2.6,
C[C@@H]1ON(C)[C@H]2C[C@H]3c4[nH]c5c(-c6ccc(C(F)(F)F)cc6)cccc5c4CCN3C(=O)[C@@H]12,.,-17.4,.,.,.,.,.,.,
CCn1cc(C(=O)NCc2ccc3c(c2)OCO3)c(=O)c2cc(S(=O)(=O)N3CCOCC3)ccc21,15.0,6.6,7.1,7.9,-6.1,.,.,.,
O=C(c1ccc2nc(-c3ccco3)c(-c3ccco3)nc2c1)N1CCN(c2ncccn2)CC1,57.5*,11.3,8.0,68.2*,-6.4,21.8,22.5,0.5,
CN1CCN(S(=O)(=O)c2ccc(SCCOc3ccccc3)nc2)CC1,2.4,-0.3,0.4,1.6,-1.5,.,.,.,
Oc1ccc(N=Cc2ccc(-c3cccs3)s2)cc1,95.8*,8.5,39.5*,81.7*,17.7*,6.1,26.4,5.5,PAD4 confirm=6.9
CCOc1ccc(CCNC(=O)c2cc3sccc3n2Cc2cccc(C)c2)cc1OCC,.,4.7,.,.,.,.,.,.,
O=C(NCc1ccccc1)c1ccc2nc(-c3ccco3)c(-c3ccco3)nc2c1,65.0*,18.8,5.7,67.2*,-12.8,24.2,27.6,6.3,
Oc1ccc(N=Cc2ccc(OCc3ccccc3)cc2)cc1,92.7*,22.6,45.1*,85.8*,5.8,7.1,16.7,-4.1,
Cc1ccc(S(=O)(=O)Nc2cc(Cl)c(O)c3ncccc23)cc1,17.7,19.9,0.6,61.3*,36.3*,5.4,.,.,PAD4 confirm=6.9
CC(C)OCCCNC1=C(Cl)C(=O)c2ccccc2C1=O,52.8*,0.0,8.0,63.9*,-10.9,8.9,28.5,3.6,
Cc1[nH]nc2c1C(c1ccc(Br)cc1)N(Cc1ccccc1)C2=O (stereo not given),.,-3.9,.,.,.,.,.,.,
CC[C@]1(c2ccc(C)cc2)C(=O)N(C(=O)OC(C)C)N1C(=O)OC(C)C,.,2.9,.,.,.,.,.,.,
O=C(Nc1ccccc1)Nc1ccc(O)c2ccccc12,44.0*,.,-0.1,47.0*,23.8*,37.9*,28.3,1.8,PAD4 confirm=-10.9
CC1=CC(C)(C)N2C(=O)C(=Nc3ccc(O)cc3)c3cccc1c32,90.2*,11.5,43.9*,96.8*,25.6*,17.4,14.6,-2.9,PAD4 confirm=1.5
Cc1ccc(-n2c(O)c(/C=N/Nc3ccc(S(=O)(=O)N4CCOCC4)cc3[N+](=O)[O-])c3ccccc3c2=O)c(C)c1,50.7*,4.9,1.8,38.1*,-5.7,61.9*,31.4,6.1,
O=C(c1cccc(C(=O)N2CCN(c3ncccn3)CC2)c1)N1CCN(c2ncccn2)CC1,-7.0,0.5,4.3,-1.6,2.0,.,.,.,
O=C(O)c1ccc(S(=O)(=O)/N=C2\C=C(Nc3ccccc3F)C(=O)c3ccccc32)cc1,96.3*,89.1*,80.0*,90.8*,66.8*,92.6*,98.2*,-3.8,PAD4 confirm=64.6*;Apaf1 inh interf=>100
O=C(Cc1cc(=O)[nH][nH]1)N/N=C/c1c(Cl)cccc1Cl,64.3*!,10.1,-3.8,52.0*,20.0*!,1.5,4.9,-2.2,PAD4 confirm=-4.6
C[C@H](CO)N1C[C@H](C)[C@H](CN(C)Cc2ccc(-c3ccccc3)cc2)Oc2ccc(NS(=O)(=O)c3ccccc3)cc2CC1=O,21.5,.,.,.,0.8,.,.,.,
CC(=O)c1ccc(NC(=O)CN2CCN(CC(=O)Nc3ccc(C(C)=O)cc3)CC2)cc1,5.2,8.6,.,.,.,.,.,.,
SMILES,Apaf1 inhib,TDP2 inh,CTSL1 counter,GSTO1 counter,PAD4 inh,GSTO1 confirm,Apaf-1 inh conf2,Rh110 quench,others
COc1cccc(-c2nc(NCc3ccco3)c3ccccc3n2)c1O,-1.0,-13.6,-2.8,2.8,1.3,.,.,.,
CN(C)S(=O)(=O)c1ccc(NC(=O)CN2CCCCCC2)cc1,6.4,7.7,1.2,-6.6,-5.0,.,.,.,
COC(=O)C1=C(C)N(Cc2cccc(C(F)(F)F)c2)C(=NCc2ccc(OC)cc2)NC1c1ccccc1 (stereo not given),.,2.0,.,.,.,.,.,.,
COCCN1C=C2C(=O)C(C)(OC(=O)CCC(=O)OC)C(=O)C(Br)=C2C=C1c1ccc(OC)cc1 (stereo not given),77.1*,.,6.8,54.8*,-6.3,60.9*,84.1*,7.3,
CN(Cc1ccccc1)C(=O)c1cccc(NC(=O)Cc2cccc(NC(=O)C3CCN(C(=O)CCc4ccccc4)CC3)c2)c1,.,3.8,.,.,.,.,.,.,
COc1cc(C[C@@H](C)[C@@H](C)Cc2ccc(O)c(OC)c2)ccc1O,19.2,6.4,.,.,1.5,.,.,.,
CC(N=Cc1cccc(O)c1O)c1ccccc1 (stereo not given),71.3*,.,-2.6,77.0*,6.7,53.7*,9.9,-2.8,
CCCC(=O)Nc1ccc2nc(SCC(=O)N3CCCC3)sc2c1,-23.0,-4.7,6.1,-1.0,-1.7,.,.,.,
CC1=NN(c2ccccc2)C(=O)/C1=C\N(O)c1ccccc1,70.5*,13.9,2.9,47.6*,-11.4,40.6*,30.1,2.0,
